Published values pooled from the literature.
Each line is one published result; the experiments were not run side by side.
JAK3: Tyrosine-protein kinase JAK3 (JAK3, Homo sapiens, UniProt P52333)
MET: Hepatocyte growth factor receptor (MET, Homo sapiens, UniProt P08581)
KCNA5: Potassium voltage-gated channel subfamily A member 5 (KCNA5, Homo sapiens, UniProt P22460)
IDE: Insulin-degrading enzyme (IDE, Homo sapiens, UniProt P14735)
gag-pol integrase: Gag-Pol polyprotein, integrase (gag-pol, Human immunodeficiency virus 1, UniProt P12497)
P2RX7: P2X purinoceptor 7 (P2RX7, Homo sapiens, UniProt Q99572)

| Structure (SMILES) | target | test | IC50 [nM] |
| --- | --- | --- | --- |
| CCOC(=O)c1cnc2[nH]ccc2c1N[C@@H]1CCCN(C(=O)CC#N)C1 | JAK3 | enzyme activity, inhibitor | 3.6 |
| O=C(Nc1ccccc1)c1cc([N+](=O)[O-])ccc1Cl | Peroxisome proliferator-activated receptor alpha (PPARA, Homo sapiens, UniProt Q07869) | ligand displacement, TR-FRET | 26 |
| CC[C@H](C)[C@H](NC(C)=O)C(=O)N[C@@H](CCC(=O)O)C(=O)N[C@H](C(=O)N[C@H](C=O)CC(=O)O)[C@@H](C)O | Caspase-9 (CASP9, Homo sapiens, UniProt P55211) | enzyme activity, inhibitor | 21.7 |
| Cc1cnc(-c2ccc(-c3ccc(NC(=O)Nc4c(F)cc(F)cc4F)cc3F)c3c2C(=O)NC3)[nH]1 | MET | enzyme activity, inhibitor | 13.6 |
| O=C(Nc1ccn(Cc2ccc(O)cc2C(F)(F)F)n1)c1c(F)cccc1F | KCNA5 | ion current, inhibitor | > 10000 |
| NC(=O)c1ccc[n+]([C@@H]2O[C@H](COP(=O)([O-])OP(=O)(O)OC[C@H]3O[C@@H](n4cnc5c(N)ncnc54)[C@H](O)[C@@H]3O)[C@@H](O)[C@H]2O)c1 | Protein mono-ADP-ribosyltransferase PARP3 (PARP3, Homo sapiens, UniProt Q9Y6F1) | enzyme activity, inhibitor | 5000 |
| COc1ccc2c(Oc3ccc4c(C(=O)Nc5ccccc5N)cccc4c3)ccnc2c1 | JAK3 | enzyme activity, inhibitor | > 500 |
| COC(=O)[C@H](Cc1c[nH]cn1)NC(=O)CN(CC(=O)O)Cc1ccc(C(F)(F)F)cc1 | IDE | enzyme activity, inhibitor, fluorescence | 2000 |
| CNC(=O)c1cc2c(Oc3ccc(NC(=O)C4(C(=O)Nc5ccc(F)cc5)CC4)cc3)ccnc2cc1OC | Hepatocyte growth factor receptor (MET, Homo sapiens, UniProt P08581, D1228H) | enzyme activity, inhibitor, radiometric | 4 |
| CC(C)(C)n1nc(-c2cnc3cc(OC4CC4)ccc3c2)c(C(N)=O)c1N | JAK3 | cell-free assay | > 10000 |
| CC(C)(C)OC(=O)N1CCC(C(=O)N[C@@H](Cc2ccccc2)C(=O)O)(c2ccc(-c3ccccc3)cc2)CC1 | gag-pol integrase | enzyme activity, inhibitor, TR-FRET | 64400 |
| COC(=O)CN(CC(=O)N[C@@H](Cc1c[nH]cn1)C(=O)OC)Cc1ccccc1 | IDE | enzyme activity, inhibitor, fluorescence | > 100000 |
| O=C(O)[C@H](Cc1ccccc1)NC(=O)C1(c2ccc(F)cc2)CCN(S(=O)(=O)c2ccccc2)CC1 | gag-pol integrase | enzyme activity, inhibitor, TR-FRET | 91300 |
| CC(C)COC(=O)[C@H](Cc1cnc[nH]1)NC(=O)CN(CC(=O)O)Cc1ccccc1 | IDE | enzyme activity, inhibitor, fluorescence | 600 |
| Cc1ccc(C(=O)Nc2ccc(Oc3cc4cnn(C)c4cc3-c3cn[nH]c3)c(F)c2)c(=O)n1-c1ccc(F)cc1 | Macrophage colony-stimulating factor 1 receptor (CSF1R, Homo sapiens, UniProt P07333) | phosphorylation in cells, inhibitor, western blot | 300 |
| CC(C)OC(=O)[C@H](Cc1c[nH]cn1)NC(=O)CN(CC(=O)O)Cc1ccccc1 | IDE | enzyme activity, inhibitor, fluorescence | 300 |
| Cc1ccc(-n2nc(C(C)(C)C)cc2NC(=O)Nc2ccc(OCCN3CCOCC3)c3ccccc23)cc1 | KCNA5 | ion current, inhibitor | 1100 |

| Structure (SMILES) | target | test | IC50 [nM] |
| --- | --- | --- | --- |
| COc1ccc(S(=O)(=O)N2Cc3cc(O)c(O)cc3CC2C(=O)NO)cc1 (stereo not drawn) | Interstitial collagenase (MMP1, Homo sapiens, UniProt P03956) | enzyme activity, inhibitor | 10000 |
| Cc1cc(Oc2ccc(NC(=O)c3cc(-c4cccs4)no3)cc2)c2nncn2n1 | MET | enzyme activity, inhibitor, mobility shift | 880 |
| COC(=O)[C@H](Cc1c[nH]cn1)NC(=O)CN(CC(=O)O)Cc1ccc(C)cc1 | IDE | enzyme activity, inhibitor, fluorescence | 1700 |
| CN1CCN(c2ccc(Nc3ncc4cc(C#N)c(=O)n(C5CCCC5)c4n3)cc2)CC1 | Serine/threonine-protein kinase 4 (STK4, Homo sapiens, UniProt Q13043) | enzyme activity, inhibitor | 7070 |
| CCOC(=O)CC1=C/C(=C\c2ccc(-c3ccccc3)cc2)c2ccc(F)cc21 | Prostaglandin G/H synthase 2 (Ptgs2, Mus musculus, UniProt Q05769) | enzyme activity, inhibitor | ~10000 |
| CCCCCCN(CC(=O)O)CC(=O)N[C@@H](Cc1c[nH]cn1)C(=O)OC | IDE | enzyme activity, inhibitor, fluorescence | 400 |
| CCOCc1nc(O)c(-c2nnc(Cc3ccc(Cl)cn3)o2)c(O)c1-c1c(OC)cccc1OC | Alpha-1B adrenergic receptor (ADRA1B, Homo sapiens, UniProt P35368) | ligand displacement, radioligand | > 30000 |
| FC(F)(F)c1cccc(-c2nnc(S)o2)c1 | P2RX7 | calcium signal, antagonist | 1500 |
| CC1(C)CC(=O)C=C(NC(=O)Nc2ccc(O)cc2)C1 | crk3 (Leishmania mexicana, UniProt O15851) | enzyme activity, inhibitor, radiometric | 3300 |
| COc1ccc(-c2n[nH]c(=S)o2)cc1 | P2RX7 | calcium signal, antagonist | 8290 |
| O=C(O)[C@H](Cc1ccccc1)NC(=O)C1(c2ccccc2)CCN(S(=O)(=O)c2ccccc2)CC1 | gag-pol integrase | enzyme activity, inhibitor, TR-FRET | 189000 |
| Sc1nnc(-c2ccccn2)o1 | P2RX7 | calcium signal, antagonist | 11800 |
| O=C(O)CN(CC(=O)N[C@@H](Cc1c[nH]cn1)C(=O)NCc1ccccc1)Cc1ccccc1 | IDE | enzyme activity, inhibitor, fluorescence | 1400 |
| CCOc1ccc2c(-c3cc(C)nc(Nc4cc(OC)cc(C(F)(F)F)c4)n3)cnn2n1 | Homeodomain-interacting protein kinase 1 (HIPK1, Homo sapiens, UniProt Q86Z02) | enzyme activity, inhibitor | > 10000 |
| COC(=O)[C@H](Cc1c[nH]cn1)NC(=O)CN(Cc1ccccc1)c1c(O)c(=O)c1=O | IDE | enzyme activity, inhibitor, fluorescence | 12500 |
| Cc1cc(Oc2ccc(NC(=O)c3sc(-c4ccncc4)nc3C)cc2F)c2nncn2n1 | MET | enzyme activity, inhibitor, mobility shift | 650 |
